According to PMC6917914 (Nature chemical biology, 2019):
Entries after “also recorded” stand apart in the source; their conditions may differ.

What was measured:
RBM39RRM2-biotin = target: T1, RBM39RRM2-biotin (Homo sapiens, UniProt Q14498); test: TR-FRET titration of BodipyFL-E7820 probe to RBM39RRM2-biotin; type: binding; conditions: probe titrated to RBM39RRM2-biotin
T1 sequence (Q14498 245-332): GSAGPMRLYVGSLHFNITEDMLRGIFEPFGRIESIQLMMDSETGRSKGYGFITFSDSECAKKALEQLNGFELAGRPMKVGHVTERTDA
Outline: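 RBM39RRM2 was Avi-tagged and biotinylated in vitro with BirA, then gel-filtered. It was mixed with 2 nM terbium-streptavidin in Tris pH 8.0/NaCl/Pluronic F-68/BSA buffer. Increasing BodipyFL-E7820 probe was added at 2% DMSO, 15 min room temperature. The 520/490 nm ratio without protein was subtracted, and KD came from a one-site specific-binding fit. Three independent replicates.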

DCAF15 = DCAF15 (Homo sapiens, UniProt Q66K64); test: TR-FRET competition assay: displacement of BodipyFL-E7820 from DCAF15; type: binding; conditions: for DCAF15 binding, in words: relative to E7820

Structure (SMILES)	compound binding to RBM39 (RBM39RRM2-biotin)	DCAF15 binding, in words (DCAF15)	Ki (DCAF15)
Cc1cc(C)n2c1C=C1C=CC(CCC(=O)NCCCCCCOc3ccc(S(=O)(=O)Nc4ccc(C)c5c(C#N)c[nH]c45)cc3C#N)=[N+]1[B-]2(F)F [BodipyFL-E7820, N-(6-(2-cyano-4-(N-(3-cyano-4-methyl-1H-indol-7-yl)sulfamoyl)phenoxy)hexyl)-3-(5,5-difluoro-7,9-dimethyl-5H-5λ^4,6λ^4-dipyrrolo[1,2-c:2',1'-f][1,3,2]diazaborinin-3-yl)propanamide]	only observed for DDB1ΔB-DCAF15biotin		
N#Cc1cccc(S(=O)(=O)Nc2cccc3c(C#N)c[nH]c23)c1 [desmethyl-E7820]		significant loss of DCAF15 binding	
NS(=O)(=O)c1ccc(S(=O)(=O)Nc2cccc3c(Cl)c[nH]c23)cc1 [indisulam]		significant loss of DCAF15 binding; also recorded: significant loss in affinity for DCAF15	> 50 µM
